Reference: ChEMBL document CHEMBL2150871, “Design, synthesis and biological evaluation of new peptide-based ureas and thioureas as potential antagonists of the thrombin receptor PAR1” (Eur J Med Chem, 2012)

Target: T1, Proteinase-activated receptor 1 (Homo sapiens) (UniProt P25116)
T1 sequence (whole entry): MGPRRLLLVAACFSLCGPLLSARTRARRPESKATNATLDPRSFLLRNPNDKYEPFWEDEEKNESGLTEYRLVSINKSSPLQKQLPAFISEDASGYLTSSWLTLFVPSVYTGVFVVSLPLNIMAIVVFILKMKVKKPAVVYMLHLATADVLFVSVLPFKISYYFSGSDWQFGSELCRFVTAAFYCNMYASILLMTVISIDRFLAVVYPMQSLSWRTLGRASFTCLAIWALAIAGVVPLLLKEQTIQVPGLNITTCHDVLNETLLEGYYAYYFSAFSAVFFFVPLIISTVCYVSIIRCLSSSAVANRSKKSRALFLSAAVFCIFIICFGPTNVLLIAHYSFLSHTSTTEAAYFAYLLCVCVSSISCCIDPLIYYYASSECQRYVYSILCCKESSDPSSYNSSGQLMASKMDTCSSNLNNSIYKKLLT
Experiment: Antagonist activity at PAR1 in human platelets assessed as inhibition of SFLLRN-induced aggregation at 10 uM after 5 mins relative to vehicle-treated control
Type: functional
Outline: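 Human donors who had taken no platelet-altering drugs for two weeks gave venous blood into 3.2% buffered citrate. Spun at 250×g for 7 min to give PRP, then 900×g for 10 min to give PPP, which served as optical reference and diluent. Diluted PRP was preincubated 5 min at 37 °C with compound or DMSO vehicle, then challenged with SFLLRN. Maximal optical aggregation at 5 min was compared with SFLLRN/vehicle to give % inhibition.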

NCC[C@H](NC(=O)[C@H](Cc1ccc(F)c(F)c1)NC(=O)Nc1ccc2c(CN3CCCC3)nn(Cc3c(Cl)cccc3Cl)c2c1)C(=O)NCc1ccccc1
inhibition: 98%
